Results from ChEMBL document CHEMBL5058577, “EUbOPEN Chemogenomics Library 2 (Multiplex)” (2022).

Tested on: U2OS
Experiment: Multiplex assay against U2OS
Format: toxicity, cell-based
Settings: human
Summary of the method: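 On a CQ1 microscope at 37°C and 5% CO2, live cells were imaged after compound addition. They had been stained at seeding with Hoechst33342, BioTracker Green Microtubule Cytoskeleton Dye, MitoTracker Red and Annexin V Alexa Fluor 680. CellPathfinder machine-learning gating assigned cells to Hoechst high-intensity objects or normal cells, normal cells to healthy, pyknosed or fragmented nuclei, and pyknosed cells to mitotic or apoptotic. Tubulin, mitochondrial-mass and membrane-permeability phenotypes are per cents of healthy-nucleus cells.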

[1] = 12 h, 1 µM, compound concentration 1 uM, replicate 1
[2] = 12 h, 1 µM, compound concentration 1 uM, replicate 2
[3] = 12 h, 10 µM, compound concentration 10 uM, replicate 1
[4] = 12 h, 10 µM, compound concentration 10 uM, replicate 2
[5] = 24 h, 1 µM, compound concentration 1 uM, replicate 1
[6] = 24 h, 1 µM, compound concentration 1 uM, replicate 2
[7] = 24 h, 10 µM, compound concentration 10 uM, replicate 1
[8] = 24 h, 10 µM, compound concentration 10 uM, replicate 2
[9] = 48 h, 1 µM, compound concentration 1 uM, replicate 1
[10] = 48 h, 1 µM, compound concentration 1 uM, replicate 2
[11] = 48 h, 10 µM, compound concentration 10 uM, replicate 1
[12] = 48 h, 10 µM, compound concentration 10 uM, replicate 2

## Cc1cccc(NC(=O)CN2CCC(c3ccccn3)CC2)c1.Cl.Cl
[1]
  Population Apoptotic (%): 90%
  Population Fragmented Nuclei (%): 27%
  Population Healthy Nuclei (%): 67%
  Population Hoechst High Intensity Objects (%): 1%
  Population Membrane Permeable-Phenotype (%): 5%
  Population Mitochondria Different-Phenotype (%): 2%
  Population Mitotic Cells (%): 9%
  Population Normal (%): 98%
  Population Pyknosed Nuclei (%): 5%
  Population Tubulin-Different-Phenotype (%): 3%
  Total Cell Count: 208
[2]
  Population Apoptotic (%): 57%
  Population Fragmented Nuclei (%): 17%
  Population Healthy Nuclei (%): 76%
  Population Hoechst High Intensity Objects (%): 0%
  Population Membrane Permeable-Phenotype (%): 4%
  Population Mitotic Cells (%): 42%
  Population Normal (%): 99%
  Population Pyknosed Nuclei (%): 6%
  Total Cell Count: 111
[3]
  Population Apoptotic (%): 72%
  Population Fragmented Nuclei (%): 34%
  Population Healthy Nuclei (%): 55%
  Population Hoechst High Intensity Objects (%): 2%
  Population Membrane Permeable-Phenotype (%): 8%
  Population Mitochondria Different-Phenotype (%): 6%
  Population Mitotic Cells (%): 27%
  Population Normal (%): 97%
  Population Pyknosed Nuclei (%): 10%
  Population Tubulin-Different-Phenotype (%): 3%
  Total Cell Count: 216
[4]
  Population Apoptotic (%): 66%
  Population Fragmented Nuclei (%): 21%
  Population Healthy Nuclei (%): 70%
  Population Hoechst High Intensity Objects (%): 1%
  Population Membrane Permeable-Phenotype (%): 12%
  Population Mitochondria Different-Phenotype (%): 7%
  Population Mitotic Cells (%): 33%
  Population Normal (%): 98%
  Population Pyknosed Nuclei (%): 8%
  Population Tubulin-Different-Phenotype (%): 9%
  Total Cell Count: 111
[5]
  Population Apoptotic (%): 76%
  Population Fragmented Nuclei (%): 22%
  Population Healthy Nuclei (%): 70%
  Population Hoechst High Intensity Objects (%): 3%
  Population Membrane Permeable-Phenotype (%): 5%
  Population Mitochondria Different-Phenotype (%): 3%
  Population Mitotic Cells (%): 23%
  Population Normal (%): 96%
  Population Pyknosed Nuclei (%): 7%
  Population Tubulin-Different-Phenotype (%): 3%
  Total Cell Count: 249
[6]
  Population Apoptotic (%): 73%
  Population Fragmented Nuclei (%): 21%
  Population Healthy Nuclei (%): 67%
  Population Hoechst High Intensity Objects (%): 0%
  Population Membrane Permeable-Phenotype (%): 7%
  Population Mitochondria Different-Phenotype (%): 4%
  Population Mitotic Cells (%): 26%
  Population Normal (%): 99%
  Population Pyknosed Nuclei (%): 11%
  Population Tubulin-Different-Phenotype (%): 5%
  Total Cell Count: 135
[7]
  Population Apoptotic (%): 85%
  Population Fragmented Nuclei (%): 32%
  Population Healthy Nuclei (%): 55%
  Population Hoechst High Intensity Objects (%): 3%
  Population Membrane Permeable-Phenotype (%): 6%
  Population Mitochondria Different-Phenotype (%): 3%
  Population Mitotic Cells (%): 14%
  Population Normal (%): 96%
  Population Pyknosed Nuclei (%): 11%
  Population Tubulin-Different-Phenotype (%): 2%
  Total Cell Count: 243
[8]
  Population Apoptotic (%): 75%
  Population Fragmented Nuclei (%): 20%
  Population Healthy Nuclei (%): 73%
  Population Hoechst High Intensity Objects (%): 2%
  Population Membrane Permeable-Phenotype (%): 17%
  Population Mitochondria Different-Phenotype (%): 5%
  Population Mitotic Cells (%): 25%
  Population Normal (%): 97%
  Population Pyknosed Nuclei (%): 6%
  Population Tubulin-Different-Phenotype (%): 10%
  Total Cell Count: 131
[9]
  Population Apoptotic (%): 82%
  Population Fragmented Nuclei (%): 18%
  Population Healthy Nuclei (%): 72%
  Population Hoechst High Intensity Objects (%): 2%
  Population Membrane Permeable-Phenotype (%): 6%
  Population Mitochondria Different-Phenotype (%): 3%
  Population Mitotic Cells (%): 17%
  Population Normal (%): 97%
  Population Pyknosed Nuclei (%): 8%
  Population Tubulin-Different-Phenotype (%): 3%
  Total Cell Count: 341
[10]
  Population Apoptotic (%): 94%
  Population Fragmented Nuclei (%): 17%
  Population Hoechst High Intensity Objects (%): 3%
  Population Membrane Permeable-Phenotype (%): 2%
  Population Mitotic Cells (%): 5%
  Population Normal (%): 96%
  Population Pyknosed Nuclei (%): 10%
  Population Tubulin-Different-Phenotype (%): 2%
  Total Cell Count: 182
[11]
  Population Apoptotic (%): 96%
  Population Fragmented Nuclei (%): 29%
  Population Healthy Nuclei (%): 60%
  Population Hoechst High Intensity Objects (%): 3%
  Population Membrane Permeable-Phenotype (%): 6%
  Population Mitochondria Different-Phenotype (%): 6%
  Population Mitotic Cells (%): 3%
  Population Normal (%): 96%
  Population Pyknosed Nuclei (%): 9%
  Population Tubulin-Different-Phenotype (%): 3%
  Total Cell Count: 303
[12]
  Population Apoptotic (%): 83%
  Population Fragmented Nuclei (%): 19%
  Population Healthy Nuclei (%): 74%
  Population Membrane Permeable-Phenotype (%): 10%
  Population Mitochondria Different-Phenotype (%): 4%
  Population Mitotic Cells (%): 16%
  Population Pyknosed Nuclei (%): 6%
  Population Tubulin-Different-Phenotype (%): 4%
  Total Cell Count: 198
